Measured values from ChEMBL document CHEMBL4130487, “A pentanoic acid derivative targeting matrix metalloproteinase-2 (MMP-2) induces apoptosis in a chronic myeloid leukemia cell line” (Eur J Med Chem, 2017).
Activity calls are given as the source filed them. The calls are words filed in the database; no cut-off is given here.

Tests used:
U-937 = assay: Cytotoxicity against human U937 cells assessed as reduction in cell viability after 48 hrs by MTT assay; type: functional, cell-based; conditions: U-937, 48 h
How it was run: (§1)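 A549, MDA-MB-231, K562, U937 and PBMC (PBMC from healthy donors) seeded at 1×10^3 cells/well and left 24 h, then exposed to compounds for 48 h at 37 °C, 5% CO2. Adherent lines were grown in DMEM, the others in RPMI-1640 with 10% heat-inactivated FBS. MTT read-out; viability expressed as % of untreated control. IC50 taken as the concentration giving 50% viability loss.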

K562 [1] = assay: Cell cycle arrest in human K562 cells assessed as accumulation at G1-phase at 10 uM after 48 hrs by propidium iodide staining based flow cytometry (reference value: 27.5%); type: functional
Interstitial collagenase = biological target: T1, Interstitial collagenase (Homo sapiens, UniProt P03956); assay: Inhibition of recombinant human MMP1 (Phe100 to Gln268 residues) using Ac-Pro-Leu-Gly-S-Leu-Leu-Gly-OEt as substrate after 1 hr measured at 1 min time interval for 30 mins by microplate photometric method
T1 sequence (P03956 whole entry): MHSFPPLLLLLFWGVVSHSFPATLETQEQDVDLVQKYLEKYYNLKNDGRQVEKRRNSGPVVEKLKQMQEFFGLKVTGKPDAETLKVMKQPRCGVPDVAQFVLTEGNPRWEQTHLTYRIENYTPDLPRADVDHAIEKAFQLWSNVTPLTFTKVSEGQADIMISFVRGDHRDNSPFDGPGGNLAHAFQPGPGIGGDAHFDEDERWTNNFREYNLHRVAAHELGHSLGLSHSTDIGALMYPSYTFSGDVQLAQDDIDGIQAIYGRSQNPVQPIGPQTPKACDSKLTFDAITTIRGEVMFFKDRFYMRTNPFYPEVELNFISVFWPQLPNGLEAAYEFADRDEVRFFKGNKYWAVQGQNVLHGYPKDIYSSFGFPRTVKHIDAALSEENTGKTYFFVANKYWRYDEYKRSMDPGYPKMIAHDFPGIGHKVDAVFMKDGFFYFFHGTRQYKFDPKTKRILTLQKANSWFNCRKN
How it was run: (§2)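 Commercial MMP kits; compound preincubated with enzyme before chromogenic substrate was added. Reactions at 37 °C for 1 h, with at least six inhibitor concentrations in triplicate. Absorbance at 410 nm read every 1 min for 30 min. NNGH used as reference inhibitor. IC50 taken from semi-logarithmic dose-response plots.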

[2] = biological target: Macrophage metalloelastase (Homo sapiens, UniProt P39900); assay: Inhibition of recombinant human MMP12 (Phe99 to Leu271 residues) expressed in Escherichia coli using Ac-Pro-Leu-Gly-S-Leu-Leu-Gly-OEt as substrate after 1 hr measured at 1 min time interval for 30 mins by microplate photometric method; how it was run: as §2
Sequence of Macrophage metalloelastase (P39900 whole entry): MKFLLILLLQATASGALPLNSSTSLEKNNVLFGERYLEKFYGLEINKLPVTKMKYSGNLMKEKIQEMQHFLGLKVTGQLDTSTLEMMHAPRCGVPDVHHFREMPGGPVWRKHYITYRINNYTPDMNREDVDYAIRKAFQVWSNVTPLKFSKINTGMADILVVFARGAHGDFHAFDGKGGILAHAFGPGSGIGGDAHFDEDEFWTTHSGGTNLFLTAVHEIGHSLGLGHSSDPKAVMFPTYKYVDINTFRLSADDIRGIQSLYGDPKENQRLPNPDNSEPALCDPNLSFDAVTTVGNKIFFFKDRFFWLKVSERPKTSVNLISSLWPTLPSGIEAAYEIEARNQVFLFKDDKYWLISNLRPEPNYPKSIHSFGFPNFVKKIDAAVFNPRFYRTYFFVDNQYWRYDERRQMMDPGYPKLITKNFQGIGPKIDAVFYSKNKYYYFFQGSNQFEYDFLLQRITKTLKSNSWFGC

K562 [3] = assay: Cytotoxicity against human K562 cells assessed as reduction in cell viability after 48 hrs by MTT assay; type: functional, cell-based; conditions: K562, 48 h; how it was run: as §1
K562 [4] = assay: Cell cycle arrest in human K562 cells assessed as accumulation at G1-phase at 5 uM after 48 hrs by propidium iodide staining based flow cytometry (reference value: 27.5%); type: functional
[5] = biological target: 72 kDa type IV collagenase (Homo sapiens, UniProt P08253); assay: Inhibition of recombinant human MMP2 (Tyr110 to Asp452 residues) using Ac-Pro-Leu-Gly-S-Leu-Leu-Gly-OEt as substrate after 1 hr measured at 1 min time interval for 30 mins by microplate photometric method; how it was run: as §2
Sequence of 72 kDa type IV collagenase (P08253 whole entry): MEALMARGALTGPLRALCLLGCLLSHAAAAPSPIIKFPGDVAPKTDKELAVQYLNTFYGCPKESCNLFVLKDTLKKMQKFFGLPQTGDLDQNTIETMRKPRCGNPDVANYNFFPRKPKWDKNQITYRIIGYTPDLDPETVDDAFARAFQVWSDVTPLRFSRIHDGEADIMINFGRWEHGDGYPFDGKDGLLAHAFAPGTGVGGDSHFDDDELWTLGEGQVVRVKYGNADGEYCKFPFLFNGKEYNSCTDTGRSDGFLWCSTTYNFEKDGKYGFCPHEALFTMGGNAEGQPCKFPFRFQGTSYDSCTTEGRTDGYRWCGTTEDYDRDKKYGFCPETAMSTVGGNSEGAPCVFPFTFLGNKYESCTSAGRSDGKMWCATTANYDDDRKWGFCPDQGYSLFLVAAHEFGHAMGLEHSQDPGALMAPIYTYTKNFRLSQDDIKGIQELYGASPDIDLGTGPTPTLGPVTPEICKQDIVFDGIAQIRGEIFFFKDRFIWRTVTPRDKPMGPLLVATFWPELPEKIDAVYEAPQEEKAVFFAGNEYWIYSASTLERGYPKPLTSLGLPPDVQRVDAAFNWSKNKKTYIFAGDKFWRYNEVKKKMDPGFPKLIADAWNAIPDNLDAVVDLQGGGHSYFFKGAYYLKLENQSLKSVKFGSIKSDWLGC

K562 [6] = assay: Induction of apoptosis in human K562 cells assessed as early apoptotic cells at 2.5 uM after 48 hrs by Annexin V-FITC/propidium iodide staining based flow cytometry (reference value: 9.6%); type: functional
K562 [7] = assay: Anti-invasive activity against human K562 cells after 24 hrs by CyQuantGR dye based fluorimetric QCM EC matrix assay; type: functional, cell-based
How it was run: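 K562 cells (1X10^6 cells/ml) starved overnight in FBS-free medium, then placed in inserts in FBS-free medium with 5% BSA, with 5% FBS medium below as chemoattractant. Treated at 2.5, 5 and 10 μM in triplicate for 24 h alongside an untreated control. Invaded cells were detached, stained with CyQuantGR and read by fluorescence (ex 480/em 520 nm). Results given as % of control, mean ± SD.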

K562 [8] = assay: Cell cycle arrest in human K562 cells assessed as accumulation at G1/S-phase at 10 uM after 24 hrs by propidium iodide staining based flow cytometry (reference value: 21.8%)
K562 [9] = assay: Cell cycle arrest in human K562 cells assessed as accumulation at G2/M-phase at 5 uM after 48 hrs by propidium iodide staining based flow cytometry (reference value: 35.3%); type: functional
[10] = biological target: MMP-2/MMP-9 (Homo sapiens) (UniProt P08253+P14780); assay: Selectivity ratio of IC50 for recombinant human MMP9 (Phe107 to Pro449 residues) expressed in Escherichia coli to IC50 for recombinant human MMP2 (Tyr110 to Asp452 residues)
K562 [11] = assay: Induction of apoptosis in human K562 cells assessed as DNA nick generation after 48 hrs by DAPI staining based fluorescence microscopic method
K562 [12] = assay: Induction of apoptosis in human K562 cells assessed as early apoptotic cells at 5 uM after 48 hrs by Annexin V-FITC/propidium iodide staining based flow cytometry (reference value: 9.6%); type: functional
K562 [13] = assay: Downregulation of MMP2 protein expression in human K562 cells up to 10 uM after 48 hrs by Western blot method; type: functional, cell-based
How it was run: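 K562 cells (~2×10^6) grown 48 h, then treated. Lysed on ice in Tris-HCl pH 7.5 buffer with CHAPS and glycerol. 50 µg protein run on 12% SDS-PAGE (15% for β-tubulin) and blotted to PVDF. Probed with anti-MMP-2 and anti-β-tubulin (1:1000) overnight at 4 °C, then ALKP secondary antibody and DAB development. Band intensity normalised to β-tubulin; mean ± SD.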

K562 [14] = assay: Cell cycle arrest in human K562 cells assessed as accumulation at sub-G1 phase at 10 uM after 48 hrs by propidium iodide staining based flow cytometry (reference value: 1%); type: functional
A549 = assay: Cytotoxicity against human A549 cells assessed as reduction in cell viability after 48 hrs by MTT assay; type: functional, cell-based; conditions: A549, 48 h; how it was run: as §1
K562 [15] = assay: Cell cycle arrest in human K562 cells assessed as accumulation at G2/M-phase at 10 uM after 24 hrs by propidium iodide staining based flow cytometry (reference value: 35.3%)
K562 [16] = assay: Cell cycle arrest in human K562 cells assessed as accumulation at G1/S-phase at 5 uM after 48 hrs by propidium iodide staining based flow cytometry (reference value: 21.8%); type: functional
K562 [17] = assay: Induction of apoptosis in human K562 cells assessed as late apoptotic cells at 5 uM after 48 hrs by Annexin V-FITC/propidium iodide staining based flow cytometry (reference value: 0.3%); type: functional
K562 [18] = assay: Cell cycle arrest in human K562 cells assessed as accumulation at sub-G1 phase at 2.5 uM after 24 hrs by propidium iodide staining based flow cytometry (reference value: 1%)

- IC50 (Interstitial collagenase): > 500 µM
- IC50 [2]: 493 µM
- IC50 [5]: 4.8 µM
- Ratio IC50 [10]: 1.42
SMILES: CCCCCNC(=O)CC[C@H](NS(=O)(=O)c1ccc([N+](=O)[O-])cc1)C(=O)O
- IC50 (U-937): 32.1 µM
- Activity (K562 [1]): 39.8%
- IC50 (K562 [3]): 17.9 µM
- Activity (K562 [4]): 33.4%
- Activity (K562 [6]): 14.3%
- Activity (K562 [7]): Dose-dependent effect
- Activity (K562 [8]): 14%
- Activity (K562 [9]): 32.2%
- Activity (K562 [11]): Active
- Activity (K562 [12]): 15.4%
- Activity (K562 [13]): Active
- Activity (K562 [14]): 4.6%
- IC50 (A549): 206 µM
- Activity (K562 [15]): 23.1%
- Activity (K562 [16]): 19.6%
- Activity (K562 [17]): 8.5%
- Activity (K562 [18]): 1.4%
